Results published in ChEMBL document CHEMBL1129322, “Discovery and optimization of a novel class of orally active nonpeptidic endothelin-A receptor antagonists” (J Med Chem, 1996).
pKi: −log10 of the molar value. One block for each molecule: values may come before it.

Columns and labels:
Oryctolagus cuniculus = organism: Oryctolagus cuniculus; assay: Functional vascular ET-1 antagonism was determined in rabbit aorta rings with intact endothelium; details: read-out: pA2 (converted)
Rattus norvegicus [1] = assay: Ability to protect rats from ET-1 induced sudden death in rats after peroral administration; type: functional
Outline: (§1)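 Male Sprague-Dawley rats (280-320 g) were pretreated orally with antagonist 4 h before a tail-vein injection of ET-1 (6 nmol/kg), which causes severe ECG disturbances and lethality within minutes. Oral doses were 10, 30 or 100 mg/kg. Lethality was scored as deaths/n, and ED100 was taken as the dose giving complete protection.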

Endothelin-1 receptor = target: T1, Endothelin-1 receptor (Homo sapiens, UniProt P25101); assay: Binding affinity towards human Endothelin A receptor by measuring its ability to displace [125I]ET1 from CHO cells; type: cell-based
T1 sequence (P25101 whole entry): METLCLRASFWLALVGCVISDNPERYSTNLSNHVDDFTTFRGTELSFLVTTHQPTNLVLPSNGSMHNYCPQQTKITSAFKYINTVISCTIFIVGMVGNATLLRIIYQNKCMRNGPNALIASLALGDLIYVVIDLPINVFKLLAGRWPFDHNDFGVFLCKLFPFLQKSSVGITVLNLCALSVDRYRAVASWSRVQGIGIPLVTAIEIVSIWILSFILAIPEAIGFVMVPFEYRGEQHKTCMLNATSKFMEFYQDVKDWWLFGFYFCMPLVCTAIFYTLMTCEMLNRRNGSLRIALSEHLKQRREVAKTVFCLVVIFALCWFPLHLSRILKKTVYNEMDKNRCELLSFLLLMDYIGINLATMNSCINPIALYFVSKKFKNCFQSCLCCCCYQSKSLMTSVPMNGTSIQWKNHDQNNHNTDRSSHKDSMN

[2] = target: T2, Endothelin receptor type B (Homo sapiens, UniProt P24530); assay: (§2) Binding affinity towards human Endothelin B receptor by measuring its ability to displace [125I]ET-3 from CHO cells; type: cell-based
T2 sequence (P24530 whole entry): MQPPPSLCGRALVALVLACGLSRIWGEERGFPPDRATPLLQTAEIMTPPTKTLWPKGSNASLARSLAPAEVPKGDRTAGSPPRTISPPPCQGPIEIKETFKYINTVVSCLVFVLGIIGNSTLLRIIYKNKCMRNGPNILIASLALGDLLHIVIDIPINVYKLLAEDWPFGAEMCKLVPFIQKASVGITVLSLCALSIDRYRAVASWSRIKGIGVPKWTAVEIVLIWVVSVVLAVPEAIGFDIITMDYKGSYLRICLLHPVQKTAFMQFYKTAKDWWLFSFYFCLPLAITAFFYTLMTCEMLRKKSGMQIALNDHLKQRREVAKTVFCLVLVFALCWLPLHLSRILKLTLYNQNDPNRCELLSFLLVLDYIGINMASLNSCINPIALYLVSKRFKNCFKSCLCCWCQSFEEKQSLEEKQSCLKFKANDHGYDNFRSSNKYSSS
Outline: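 Membranes ([…]) from stably transfected CHO cells expressing human ET_A or ET_B receptors, or guinea pig cerebellum (ET_B), incubated with 25 pmol/L [125I]ET-1 or [125I]ET-3 with or without drugs; nonspecific binding defined with […] ET-1.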

[3] = target: T2, Endothelin receptor type B; assay: as §2; type: cell-based; remark: listed apart in the source
Rattus norvegicus [4] = assay: Ability to protect rats from ET-1 induced sudden death in rats after intravenous administration; type: functional
Outline: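 Male Sprague-Dawley rats (280-320 g) received antagonist intravenously and were then challenged with ET-1 (6 nmol/kg) injected into a tail vein, a dose that causes lethality within minutes. ED100 was the intravenous dose giving complete protection from sudden death.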

[5] = target: T3, Endothelin receptor (Rattus norvegicus) (UniProt P26684+P21451); assay: In vivo prevention of ET-1-induced sudden death in 5 rats by pretreatment with endothelin receptor antagonist at a dose of 10 mg/kg p.o.; 5/5; type: functional, organism-based; parameters: dose 10 mg/kg; outline: as §1
[6] = target: T3, Endothelin receptor (Rattus norvegicus); assay: In vivo prevention of ET-1-induced sudden death in 6 rats by pretreatment with endothelin receptor antagonist at a dose of 30 mg/kg p.o.; 0/6; type: functional, organism-based; parameters: dose 30 mg/kg; outline: as §1
[7] = target: T3, Endothelin receptor (Rattus norvegicus); assay: In vivo prevention of ET-1-induced sudden death in 6 rats by pretreatment with endothelin receptor antagonist at a dose of 30 mg/kg p.o.; type: functional, organism-based; parameters: dose 30 mg/kg; outline: as §1
Rattus norvegicus [8] = assay: Ability to protect rats from ET-1 induced sudden death in after peroral administration; type: functional; outline: as §1
[9] = target: T3, Endothelin receptor (Rattus norvegicus); assay: In vivo prevention of ET-1-induced sudden death in 5 rats by pretreatment with endothelin receptor antagonist at a dose of 100 mg/kg p.o.; 0/5; type: functional, organism-based; parameters: dose 100 mg/kg; outline: as §1
[10] = target: T3, Endothelin receptor (Rattus norvegicus); assay: In vivo prevention of ET-1-induced sudden death in 9 rats by pretreatment with endothelin receptor antagonist at a dose of 30 mg/kg p.o.; 9/9; type: functional, organism-based; parameters: dose 30 mg/kg; outline: as §1
[11] = target: T3, Endothelin receptor (Rattus norvegicus); assay: In vivo prevention of ET-1-induced sudden death in 6 rats by pretreatment with endothelin receptor antagonist at a dose of 30 mg/kg p.o.; 2/6; type: functional, organism-based; parameters: dose 30 mg/kg; outline: as §1
[12] = target: T3, Endothelin receptor (Rattus norvegicus); assay: In vivo prevention of ET-1-induced sudden death in 6 rats by pretreatment with endothelin receptor antagonist at a dose of 10 mg/kg p.o.; 6/6; type: functional, organism-based; parameters: dose 10 mg/kg; outline: as §1

T3 sequence (P21451 whole entry, looked up): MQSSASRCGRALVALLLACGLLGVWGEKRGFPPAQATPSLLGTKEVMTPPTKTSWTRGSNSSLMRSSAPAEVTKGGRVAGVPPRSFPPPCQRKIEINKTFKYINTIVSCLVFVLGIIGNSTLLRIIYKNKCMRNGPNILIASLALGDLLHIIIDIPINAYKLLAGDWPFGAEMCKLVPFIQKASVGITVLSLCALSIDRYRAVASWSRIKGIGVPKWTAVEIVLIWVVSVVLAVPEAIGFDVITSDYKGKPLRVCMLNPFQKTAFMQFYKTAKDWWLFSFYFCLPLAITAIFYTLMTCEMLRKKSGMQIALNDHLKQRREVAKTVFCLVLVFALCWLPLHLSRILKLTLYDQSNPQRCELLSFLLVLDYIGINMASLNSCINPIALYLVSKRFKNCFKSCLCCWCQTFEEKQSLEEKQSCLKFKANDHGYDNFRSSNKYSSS
T3 sequence (P26684 whole entry, looked up): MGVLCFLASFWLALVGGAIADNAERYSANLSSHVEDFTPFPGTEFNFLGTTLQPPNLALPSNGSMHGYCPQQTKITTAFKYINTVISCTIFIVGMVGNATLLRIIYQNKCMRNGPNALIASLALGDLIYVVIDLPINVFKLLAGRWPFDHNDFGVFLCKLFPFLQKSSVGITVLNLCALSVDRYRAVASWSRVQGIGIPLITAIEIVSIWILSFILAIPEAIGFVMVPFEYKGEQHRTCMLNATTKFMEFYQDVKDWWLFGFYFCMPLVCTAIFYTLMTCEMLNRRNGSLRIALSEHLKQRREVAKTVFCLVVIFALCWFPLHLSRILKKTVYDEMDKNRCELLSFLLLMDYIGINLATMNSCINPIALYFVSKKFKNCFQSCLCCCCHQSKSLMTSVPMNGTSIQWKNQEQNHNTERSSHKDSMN

SMILES: COc1cccc(Oc2c(NS(=O)(=O)c3ccc(C(C)(C)C)cc3)ncnc2OCCO)c1
Kb (Oryctolagus cuniculus): > 1000 nM | ED100 (Rattus norvegicus [1]): >100 mg/kg

pKi (Endothelin-1 receptor): 9.00
SMILES: CCc1cc(CC)nc(OC(C(=O)O)C(OC)(c2ccccc2)c2ccccc2)n1 (stereo unspecified)

pKi (Endothelin-1 receptor): 6.61
SMILES: COc1cc(OC)nc(OC(C(=O)O)C(OC)(c2ccc(Cl)cc2)c2ccc(Cl)cc2)n1 (stereo unspecified)

pKi (Endothelin-1 receptor): 9.92
SMILES: COc1cc(C)nc(OC(C(=O)O)C(OC)(c2ccccc2)c2ccccc2)n1 (stereo unspecified)

pKi (Endothelin-1 receptor): 7.62
SMILES: COc1cc(OC)nc(OC(C(=O)O)C(OC)(c2cccc(C)c2)c2cccc(C)c2)n1 (stereo unspecified)

pKi (Endothelin-1 receptor): 6.80 | pKi [2]: 5.33
SMILES: COC(=O)C(Oc1nc(OC)cc(OC)n1)C(C)(Oc1ccc(SC)cc1)c1ccccc1 (stereo unspecified)

SMILES: CCCOc1ccc2c(c1)[C@@H](c1ccc(OC)cc1OCC(=O)O)[C@H](C(=O)O)[C@H]2c1ccc2c(c1)OCO2 [SB-209670]
Kb (Oryctolagus cuniculus): 0.158 nM | ED100 (Rattus norvegicus [1]): 100 mg/kg

pKi (Endothelin-1 receptor): 9.00
SMILES: COC(c1ccccc1)(c1ccccc1)C(Oc1nc(C)cc(C)n1)C(=O)O (stereo unspecified)

SMILES: COc1cc(OC)nc(OC(C(=O)O)C(OC)(c2ccccc2)c2ccccc2)n1 (stereo unspecified)
pKi [3]: 6.43 | ED100 (Rattus norvegicus [4]): 10 mg/kg | Kb (Oryctolagus cuniculus): 45.7 nM | Lethality [5]: 5 | Lethality [6]: 0 | ED100 (Rattus norvegicus [1]): 30 mg/kg

SMILES: Cc1noc(NS(=O)(=O)c2cccc3c(N(C)C)cccc23)c1C [BMS-182874]
Lethality [7]: 6 | Kb (Oryctolagus cuniculus): 81.3 nM | ED100 (Rattus norvegicus [1]; po): > 100 mg/kg

pKi (Endothelin-1 receptor): 6.60 | pKi [2]: 5.52
SMILES: COC(=O)C(Oc1nc(OC)cc(OC)n1)C(C)(Oc1ccc(C(C)C)cc1)c1ccccc1 (stereo unspecified)

pKi (Endothelin-1 receptor): 6.47
SMILES: COc1cc(OC)nc(OC(C(=O)O)C(OCCC(C)(C)C)(c2ccccc2)c2ccccc2)n1 (stereo unspecified)

pKi (Endothelin-1 receptor): 6.82
SMILES: COc1cc(OC)nc(OC(C(=O)O)C(OC)(c2ccccc2F)c2ccccc2F)n1 (stereo unspecified)

pKi (Endothelin-1 receptor): 6.76
SMILES: CCOc1cc(OCC)nc(OC(C(=O)O)C(OC)(c2ccccc2)c2ccccc2)n1 (stereo unspecified)

pKi (Endothelin-1 receptor): 7.66
SMILES: COc1cccc(C(OC)(c2cccc(OC)c2)C(Oc2nc(OC)cc(OC)n2)C(=O)O)c1 (stereo unspecified)

pKi (Endothelin-1 receptor): 9.15
SMILES: CCc1cc(C)nc(OC(C(=O)O)C(OC)(c2ccccc2)c2ccccc2)n1 (stereo unspecified)

pKi (Endothelin-1 receptor): 6.70
SMILES: COc1cc(OC)nc(OC(C(=O)O)C(OC)(c2ccc(C)cc2)c2ccc(C)cc2)n1 (stereo unspecified)

pKi (Endothelin-1 receptor): 7.96
SMILES: COc1cc(OC)nc(OC(C(=O)O)C(OC)(c2cccc(F)c2)c2cccc(F)c2)n1 (stereo unspecified)

SMILES: COc1nc(OC(C(=O)O)C(OC)(c2ccccc2)c2ccccc2)nc2c1CCC2 (stereo unspecified)
pKi (Endothelin-1 receptor): 9.40 | ED100 (Rattus norvegicus [8]): 100 mg/kg | Kb (Oryctolagus cuniculus): 0.575 nM | Lethality [9]: 0 | Lethality [10]: 9

pKi (Endothelin-1 receptor): 6.89
SMILES: COc1cc(OC)nc(OC(C(=O)O)C(O)(c2ccccc2)c2ccccc2)n1 (stereo unspecified)

SMILES: COc1nc(OC(C(=O)O)C(OC)(c2ccccc2)c2ccccc2)nc2c1CCO2 (stereo unspecified)
Lethality [11]: 2 | pKi (Endothelin-1 receptor): 9.05 | Kb (Oryctolagus cuniculus): 0.933 nM | Lethality [9]: 0 | Lethality [12]: 6 | ED100 (Rattus norvegicus [1]): 100 mg/kg
